High-throughput results from PubChem BioAssay.
CHOP UPR activ – activators of apoptotic arm of unfolded protein response (CHOP). CHO-CHOP luciferase reporter, UPR activation, luminescence; percent of tunicamycin response over DMSO baseline. activation, % at 10 µM. hit rate 0.34% among 330,000. AID 449763;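 active means at 10 µM dose, activation of 40% or more, normalized to positive control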;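 further: 100% = tunicamycin at 10 µg/mL and 0% = DMSO alone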
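System: CHO CHOP reporter cells. Amount: 500 cells per well. Buffer or medium: F12 medium, 10% FBS. Compound dosing: one dose, 10 µM in 0.5% DMSO. Incubation: 6 h compound exposure at 37 °C after overnight seeding. Technique: Steady-Glo luciferase luminescence. Benchmarks: tunicamycin and DMSO controls.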
UPR XBP1 act – adaptive UPR (XBP1) activation; CHO-XBP1 luciferase reporter, IRE1-XBP1 UPR activation, luminescence; percent of tunicamycin response, DMSO as zero; activation, % at 20 µM; hit rate 0.33% among 330,000; AID 463104;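 active means versus positive control, 20 µM dose yields 30% or more activation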;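 further: 100% = tunicamycin at 10 µg/mL and 0% = DMSO only wells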
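Material: CHO cell line with stable XBP1 luciferase reporter; buffer or medium: F12 medium containing 10% fetal bovine serum; compound: single point, 20 µM final compound, 1% DMSO; incubation: 6 h treatment, 37 °C; measured by: glow luminescence from Steady-Glo reagent; evaluation: activation, % of tunicamycin; control set: tunicamycin high, DMSO low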
GAA850 FXN act – increases GAA850 frataxin promoter reporter activity; HEK293 lucGAA850 FXN promoter luciferase reporter, 24 h; percent of 10 µM SAHA response; activation, % at 6 µM; hit rate 0.56% among 360,000; AID 540364;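 active means activation above the average of all compounds screened plus 3 SD, cutoff fixed separately per campaign, cut at about 7.5% in these data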;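 further: 0% = DMSO wells and 100% = 10 µM SAHA wells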
CHOP inh – inhibitors of CHOP induction in ER stress response | CHO-K1 CHOP-promoter luciferase, tunicamycin-induced, 15-18 h | hit rate 3.8% among 220,000 | inhibition, % at 10 µM | AID 2732;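 active means compounds that reduced the stress-induced luciferase reporter signal by more than about 70% of percent inhibition, limit read from the data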;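 further: 0% = tunicamycin plus vehicle and 100% = wells without tunicamycin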
* marks the source's active call; other numbers are inactive results. The sample as a whole holds a higher share of hits than the screen did.

For COc1cc(NC(=O)c2cc3sccc3n2C)cc(OC)c1 the results were CHOP UPR activ 5, UPR XBP1 act 1, GAA850 FXN act 5 and CHOP inh 75*.
O=C(O)c1ccc(NC2=C/C(=N/S(=O)(=O)c3ccccc3)c3ccccc3C2=O)cc1 was read as CHOP UPR activ 6, UPR XBP1 act -2, GAA850 FXN act 1 and CHOP inh 103*.
`CCOC(=O)C1(C)CCCN(C(=O)c2cccc(OC(F)(F)F)c2)C1` (centres undefined) gave GAA850 FXN act 1.
Screening Cn1c(CC(=O)Nc2ccc(F)cc2)c(Sc2ccccc2)c2ccccc21 returned CHOP UPR activ 1, UPR XBP1 act 1, GAA850 FXN act 1 and CHOP inh 79*.
Screening O=C(CN1C(=O)CS/C1=C\c1nc(-c2ccc(Cl)cc2)cs1)Nc1cccnc1Cl returned CHOP UPR activ 1, UPR XBP1 act 13, GAA850 FXN act 3 and CHOP inh -6.
`Cc1ccc(N=C2NC(=O)/C(=C/c3cn(C)c4ccccc34)S2)cc1C` gave GAA850 FXN act 1 and CHOP inh 76*.
For CCCS(=O)(=O)NC(=O)C1(C)CCN(C(=O)c2ccc(OC)cc2)C1 (centres undefined) the results were GAA850 FXN act 1.
Screening O=C(NCCc1ccccc1)C(=O)N/N=C/c1ccc2c(c1)OCO2 returned CHOP UPR activ 0, UPR XBP1 act 6, GAA850 FXN act 0 and CHOP inh 95*.
For Cc1ccc(C)c(OCC(=O)Nc2nc3ccc([N+](=O)[O-])cc3s2)c1C the results were CHOP UPR activ -1, UPR XBP1 act 1, GAA850 FXN act -2 and CHOP inh 80*.
Screening COc1ccc(/C=N/NC(=O)C(=O)N2CCN(c3ccccc3OC)CC2)cc1 returned CHOP UPR activ -2, UPR XBP1 act 2, GAA850 FXN act 8.4* and CHOP inh 20.
`Cc1ccc(-c2nc3n(n2)Cc2ccccc2-3)cc1` gave CHOP UPR activ -5, UPR XBP1 act -2, GAA850 FXN act -5 and CHOP inh 25.
`O=c1cc(-c2ccccc2Cl)oc2c([N+](=O)[O-])c(O)cc(O)c12` gave CHOP UPR activ -1, UPR XBP1 act -5, GAA850 FXN act -4 and CHOP inh 76*.
`C=CCN1C(=O)/C(=C/c2ccc(N(C)C)cc2)S/C1=N\c1nnc(CC)s1` gave CHOP inh 104*.
For CC(Sc1nc(-c2ccccc2)cc(C(F)(F)F)n1)C(=O)N1CCCC1 (centres undefined) the results were CHOP UPR activ 0, UPR XBP1 act 0, GAA850 FXN act -1 and CHOP inh 92*.
CCCCN(CC)c1nc(N)c2c(N)nc(OCC)cc2c1C#N was read as CHOP UPR activ 0, UPR XBP1 act 4, GAA850 FXN act -2 and CHOP inh 95*.
`O=C(NCCSCc1ccco1)Nc1cc(Cl)cc(Cl)c1` gave CHOP UPR activ 3, UPR XBP1 act -1, GAA850 FXN act 2 and CHOP inh 70*.
For Cc1cc2ncn(C(=O)c3c(-c4c(Cl)cccc4Cl)noc3C)c2cc1C the results were CHOP UPR activ -3, UPR XBP1 act -2, GAA850 FXN act 4 and CHOP inh 74*.
Screening O=C(CCCCCn1c(=S)[nH]c2cc3c(cc2c1=O)OCO3)N1CCN(C2CCCCC2)CC1 returned CHOP UPR activ -1, UPR XBP1 act 3, GAA850 FXN act 2 and CHOP inh 83*.
Screening O=C(NCCO)C(=O)Nc1cc2c3c(c1)CC(=O)N3CCC2 returned CHOP UPR activ 0, UPR XBP1 act -3 and GAA850 FXN act 1.
For CCOc1ccc(-n2c(SCC(=O)Nc3ccccc3CC)nc3n[nH]c(C)c3c2=N)cc1 the results were CHOP UPR activ -1, UPR XBP1 act 8 and CHOP inh 28.
Screening CC1(C(=O)NCc2cccs2)Cc2c(-c3ccc(C(N)=O)cc3)ccnc2O1 (centres undefined) returned GAA850 FXN act -3.
Cc1ccc(OCC(=O)Nc2ccc3c4c(cccc24)CC3)c(C)c1 was read as CHOP UPR activ 1, UPR XBP1 act 7, GAA850 FXN act 1 and CHOP inh 82*.
For CN(C)c1ccc(-c2nn3c(C4CCCCC4)nnc3s2)cc1 the results were CHOP UPR activ 0, UPR XBP1 act 1, GAA850 FXN act 0 and CHOP inh 93*.
Screening COc1ccc(-c2cc(C(=O)N3CC4(C)CC3CC(C)(C)C4)no2)cc1OC (centres undefined) returned CHOP UPR activ 0, UPR XBP1 act -1, GAA850 FXN act 0 and CHOP inh 73*.
For O=C(OCc1ccccc1)N1CCCC2CC1c1ccccc12 (centres undefined) the results were GAA850 FXN act 0.
COc1ccc(C(O)c2nc(-c3cccc(CO)c3)cs2)cc1 (centres undefined) was read as GAA850 FXN act 2.
Screening COc1ccccc1-c1csc(C(O)c2ccc(F)cc2)n1 (centres undefined) returned GAA850 FXN act 3.
CCN1C(=O)C(CC(=O)Nc2ccc(OC)cc2)N(CCc2ccccc2)C1=S (centres undefined) was read as CHOP UPR activ -1, UPR XBP1 act -1, GAA850 FXN act 1 and CHOP inh 8.
O=C(NC(NC(=S)Nc1ccccc1Cl)C(Cl)(Cl)Cl)c1cccc(Cl)c1 (centres undefined) was read as CHOP UPR activ 26, UPR XBP1 act -2, GAA850 FXN act -3 and CHOP inh 87*.
Screening CC1CCc2nc(NC(=O)Nc3ccc4c(c3)OCO4)sc2C1 (centres undefined) returned CHOP UPR activ 7, UPR XBP1 act 4, GAA850 FXN act 6 and CHOP inh 84*.
For O=C(/C=C/c1ccc(Cl)cc1Cl)NC(=S)Nc1ccccn1 the results were CHOP UPR activ 6, UPR XBP1 act 1, GAA850 FXN act 3 and CHOP inh -45.
`Cc1ccccc1CSc1nc(-c2ccccc2)cc(=O)[nH]1` gave CHOP UPR activ 1, UPR XBP1 act -2, GAA850 FXN act -1 and CHOP inh 87*.
`CCCc1cc(CN(C)C(=O)c2ccc(OC3CCN(C(C)=O)CC3)c(OC)c2)[nH]n1` gave GAA850 FXN act 1.
Screening CC1CCN(S(=O)(=O)c2ccc(Br)s2)CC1 returned CHOP UPR activ 0, UPR XBP1 act -1, GAA850 FXN act 1 and CHOP inh 75*.
Screening CCn1c(NC(=O)Nc2cccc(C)c2C)cc2sccc21 returned CHOP UPR activ -2, UPR XBP1 act -1, GAA850 FXN act -2 and CHOP inh 90*.
O=C(Nc1nnc([C@@H]2C[C@H](O)[C@@H](CO)O2)s1)Nc1cccc2c1CCCC2 was read as GAA850 FXN act 1.
COc1ccc(N=C2C(=O)N3c4c(cccc42)C(C)=CC3(C)C)cc1 was read as CHOP UPR activ 1, UPR XBP1 act 3, GAA850 FXN act 1 and CHOP inh 79*.
O=C(c1cc(C2CC2)nn1-c1ccccc1)N1CCN(S(=O)(=O)c2ccccc2F)CC1 was read as GAA850 FXN act 1.
